Test results reported in ChEMBL document CHEMBL1130028, “A comparison of structure-activity relationships between spermidine and spermine analogue antineoplastics” (J Med Chem, 1997).
pIC50, pKi: −log10 of the molar value.

Tests used:
[1] = test system: L1210; test: Percentage of spermidine after 48 hr of exposure to the compound (2 uM ) in L1210 cells; assay type: functional, Mus musculus
Procedure, shortened: (§1)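 Log-phase L1210 cells were treated for 48 h with analogue at two concentrations. Cells were washed twice in cold RPMI-1640 and extracted with 0.6 N HClO4. Putrescine, spermidine and spermine were quantified by HPLC of dansyl derivatives and given as percent of untreated controls. Runs were in triplicate with untreated controls.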

[2] = molecular target: T1, S-adenosylmethionine decarboxylase proenzyme 1 (Mus musculus) (UniProt P0DMN7); test: Effect on S-Adenosyl-methionine decarboxylase (AdoMetDC) tested at 1 uM at 6 hour in L1210 cells; assay type: functional, cell-based
T1 sequence (whole entry): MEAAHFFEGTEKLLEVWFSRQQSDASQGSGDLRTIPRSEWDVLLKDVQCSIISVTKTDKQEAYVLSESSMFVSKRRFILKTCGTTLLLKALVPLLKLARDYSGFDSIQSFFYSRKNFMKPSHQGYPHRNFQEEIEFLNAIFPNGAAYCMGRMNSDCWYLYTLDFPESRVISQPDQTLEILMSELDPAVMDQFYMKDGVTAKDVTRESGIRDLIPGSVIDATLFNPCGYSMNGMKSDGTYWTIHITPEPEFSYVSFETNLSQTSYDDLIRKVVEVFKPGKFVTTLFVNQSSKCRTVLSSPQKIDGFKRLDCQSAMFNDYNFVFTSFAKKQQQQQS
Procedure, shortened: (§2)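 L1210 cells were exposed to 1 μM analogue, for 4 h (ODC) or 6 h (AdoMetDC). Activity was measured as 14CO2 released from [14C]carboxyl-labelled L-ornithine (ODC) or S-adenosyl-L-methionine (AdoMetDC) and given as percent of untreated control. Each run included DEHSPM-treated positive controls. Values are the mean of at least three experiments.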

[3] = test system: L1210; test: Percentage of spermidine after 48 hr of exposure to the compound (10 uM ) in L1210 cells; assay type: functional, Mus musculus; procedure, shortened: as §1
[4] = test system: L1210; test: Intracellular levels in L1210 cells following 500 uM exposure.; assay type: functional, Mus musculus
Procedure, shortened: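 L1210 cells were grown 48 h in medium containing 500 μM analogue. Cellular contents were analysed by HPLC of dansyl derivatives and given as pmol/10^6 cells, as parent drug and metabolites with the % of total drug in the cell.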

[5] = test system: L1210; test: Percentage of putrescine after 48 hr exposure to the compound (10 uM ) in L1210 cells; assay type: functional, Mus musculus; procedure, shortened: as §1
[6] = test system: L1210; test: Percentage of putrescine after 48 hr exposure to the compound (2 uM ) in L1210 cells; assay type: functional, Mus musculus; procedure, shortened: as §1
[7] = molecular target: Spermidine/spermine N(1)-acetyltransferase (SAT) (Mus musculus) (UniProt Q6P8J2+P48026); test: Effect on Spermidine/Spermine-Acetyltransferase (SSAT ) at 10 uM at 48 hour in L1210 cells; assay type: functional, cell-based
Chain of Spermidine/spermine N(1)-acetyltransferase (SAT) (Mus musculus) (P48026 whole entry, looked up): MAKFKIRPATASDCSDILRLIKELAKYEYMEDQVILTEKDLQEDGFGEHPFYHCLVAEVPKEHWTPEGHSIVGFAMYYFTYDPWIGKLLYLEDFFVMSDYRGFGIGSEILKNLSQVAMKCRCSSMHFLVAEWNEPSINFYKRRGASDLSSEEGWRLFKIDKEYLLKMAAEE
Chain of Spermidine/spermine N(1)-acetyltransferase (SAT) (Mus musculus) (Q6P8J2 whole entry, looked up): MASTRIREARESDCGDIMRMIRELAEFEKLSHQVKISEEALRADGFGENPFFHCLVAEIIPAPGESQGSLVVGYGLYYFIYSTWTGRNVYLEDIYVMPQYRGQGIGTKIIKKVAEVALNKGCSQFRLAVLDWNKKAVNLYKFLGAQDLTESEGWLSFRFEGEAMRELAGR
Procedure, shortened: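 L1210 cells were exposed to 10 μM triamine for 48 h. SSAT activity was taken as [14C]N1-acetylspermidine formed from spermidine and [14C]acetyl-CoA, given as percent of untreated control. DENSPM-treated cells served as positive control. Values are the mean of at least three experiments.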

[8] = test system: L1210; test: Growth inhibitory activity against L1210 cells (96h); assay type: functional, cell-based; conditions: Mus musculus, L1210, 96 h
Procedure, shortened: (§3)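 Murine L1210 leukemia cells were kept in log growth in RPMI-1640 with 10% fetal calf serum or NuSerum, HEPES-MOPS buffer and 1 mM aminoguanidine. IC50 is the concentration giving 50% of untreated control growth, as the mean of at least two experiments.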

[9] = test system: L1210; test: Growth inhibitory activity against L1210 cells (48h); assay type: functional, cell-based; conditions: Mus musculus, L1210, 48 h; procedure, shortened: as §3
[10] = Effect on ornithine decarboxylase (ODC) tested at 1 uM at 4 hour in L1210 cells; assay type: functional, Mus musculus; procedure, shortened: as §2
[11] = Binding affinity values for polyamine transporter was determined
[12] = test system: L1210; test: Percentage of spermine after 48 hr exposure to the compound (4.5 uM ) in L1210 cells; assay type: functional, Mus musculus
Procedure, shortened: (§4)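 Murine L1210 leukemia cells in log-phase growth (RPMI-1640, 10% fetal calf serum or NuSerum, HEPES-MOPS, 1 mM aminoguanidine) exposed to analogue for 48 h. Cells washed twice with cold RPMI-1640 and extracted with 0.6 N HClO4. PUT, SPD and SPM measured by HPLC of DANSYL derivatives and given as percent of untreated controls. Triplicate flasks per experiment.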

[13] = test system: L1210; test: Percentage of putrescine after 48 hr exposure to the compound (0.9 uM ) in L1210 cells; assay type: functional, Mus musculus; procedure, shortened: as §4
[14] = test system: L1210; test: Percentage of spermidine after 48 hr of exposure to the compound (0.9 uM ) in L1210 cells; assay type: functional, Mus musculus; procedure, shortened: as §4
[15] = test system: L1210; test: Percentage of putrescine after 48 hr exposure to the compound (4.5 uM ) in L1210 cells; assay type: functional, Mus musculus; procedure, shortened: as §4
[16] = test system: L1210; test: Percentage of spermidine after 48 hr of exposure to the compound (4.5 uM ) in L1210 cells; assay type: functional, Mus musculus; procedure, shortened: as §4
[17] = test system: L1210; test: Percentage of spermine after 48 hr exposure to the compound (125 uM ) in L1210 cells; assay type: functional, Mus musculus; procedure, shortened: as §1
[18] = test system: L1210; test: Percentage of spermidine after 48 hr of exposure to the compound (125 uM ) in L1210 cells; assay type: functional, Mus musculus; procedure, shortened: as §1
[19] = test system: L1210; test: Percentage of putrescine after 48 hr exposure to the compound (25(10)uM ) in L1210 cells; assay type: functional, Mus musculus; procedure, shortened: as §1
[20] = test system: L1210; test: Percentage of spermidine after 48 hr of exposure to the compound (25(10)uM ) in L1210 cells; assay type: functional, Mus musculus; procedure, shortened: as §1
[21] = test system: L1210; test: Percentage of putrescine after 48 hr exposure to the compound (125 uM ) in L1210 cells; assay type: functional, Mus musculus; procedure, shortened: as §1
[22] = The chronic lethal dose administered as intraperitoneal injection; assay type: ADME; conditions: mouse, ip
Procedure, shortened: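 Female CD-1 mice, 10–12 weeks old. Analogue given as hydrochloride salt by ip injection three times daily for 6 days (18 doses). Appetite, weight and appearance monitored daily, and lethality scored 10 days after the final dose.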

[23] = test system: L1210; test: Percentage of spermidine after 48 hr of exposure to the compound (3(0.3)uM ) in L1210 cells; assay type: functional, Mus musculus; procedure, shortened: as §1
[24] = test system: L1210; test: Percentage of spermine after 48 hr exposure to the compound (15(1.5)uM ) in L1210 cells; assay type: functional, Mus musculus; procedure, shortened: as §1
[25] = test system: L1210; test: Percentage of spermine after 48 hr exposure to the compound (3(0.3)uM ) in L1210 cells; assay type: functional, Mus musculus; procedure, shortened: as §1
[26] = test system: L1210; test: Percentage of putrescine after 48 hr exposure to the compound (3(0.3)uM ) in L1210 cells; assay type: functional, Mus musculus; procedure, shortened: as §1
[27] = test system: L1210; test: Percentage of putrescine after 48 hr exposure to the compound (15(1.5)uM ) in L1210 cells; assay type: functional, Mus musculus; procedure, shortened: as §1
[28] = test system: L1210; test: Percentage of spermidine after 48 hr of exposure to the compound (15(1.5)uM ) in L1210 cells; assay type: functional, Mus musculus; procedure, shortened: as §1

SMILES	AdoMetDC [2] [%]	Picoequivalents of amine/10e6 cells [4]	SSAT [7] [%]	pIC50 [8]	pIC50 [9]	ODC [10] [%]	pKi [11]	other results
CNCCCCCNCCCCNC	71	20810	130	6.92	5.70	56	4.68	Polyamine [1]: 33%; Polyamine [3]: 18%; Polyamine [5]: 0%; Polyamine [6]: 0%
NCCCNCCCN [NORSPERMIDINE]	62		150	6.30	6.05	11	5.14	Polyamine [12]: 83%; Polyamine [13]: 38%; Polyamine [14]: 44%; Polyamine [15]: 0%; Polyamine [16]: 12%
CCNCCCCNCCCCNCC	90	16920	640	6.46	4.66	47	4.72	Polyamine [17]: 97%; Polyamine [18]: 3%; Polyamine [19]: 0%; Polyamine [20]: 6%; Polyamine [21]: 0%
CCNCCCCCNCCCCNCC	70	14590	120	6.70	5.35	100	4.19	LD50 [22]: 375 mg/kg/day; Polyamine [23]: 47%; Polyamine [24]: 98%; Polyamine [25]: 99%; Polyamine [26]: 0%; Polyamine [27]: 0%; Polyamine [28]: 18%
